From ChEMBL document CHEMBL3608216, “Synthesis and evaluation of novel pleuromutilin derivatives with a substituted pyrimidine moiety” (2015) come the findings set out here.

Holding throughout (assay type): functional
One test has as its system Escherichia coli. The test is described as follows: Antibacterial activity against Escherichia coli ATCC 25922 after 24 to 48 hrs by agar dilution method. In outline:
(§1)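 Agar dilution per NCCLS. Compounds were dissolved in 15%–30% DMSO in water, serially two-fold diluted in distilled water (11 dilutions) and incorporated into hot Mueller–Hinton agar at a tenfold further dilution. Inocula from blood slants were adjusted to about 10^5–10^6 CFU/mL in 0.90% saline and spotted onto the plates, then incubated at 36.5 °C for 24–48 h. MIC was the lowest concentration giving complete growth inhibition; run in triplicate.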
In general terms: In agar dilution, organisms are placed on agar that contains the substance at set levels.

In another test the test system is Bacillus subtilis. Put plainly: Antibacterial activity against Bacillus subtilis […] after 24 to 48 hrs by agar dilution method. In outline: as §1
Test [1] relates to Staphylococcus epidermidis. Put plainly: Antibacterial activity against […] Staphylococcus epidermidis ATCC 35984 after 24 to 48 hrs by agar dilution method. Conditions: RP62A. The essentials: (§2)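 Agar dilution per NCCLS. Compounds at 1.28 mg/mL stock in 15%–30% DMSO/water, two-fold serial dilutions (11 total) in water, mixed 1:10 into hot Mueller-Hinton agar. Inocula from blood slants adjusted to about 10^5–10^6 CFU/mL in 0.90% saline, spotted onto plates, incubated 36.5 °C for 24–48 h. MIC is the lowest concentration giving complete growth inhibition. Run in triplicate.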

The subject of test [2] is Staphylococcus aureus. Put plainly: Antibacterial activity against […] Staphylococcus aureus ATCC 29213 after 24 to 48 hrs by agar dilution method. The essentials: as §2
Test [3] concerns Staphylococcus aureus. The test is described as follows: Antibacterial activity against […] Staphylococcus aureus in iv dosed neutropenic mouse systemic infection model assessed as increase in mouse survival measured on day 4. The essentials:
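Male and female mice made neutropenic with ip cyclophosphamide, 150 mg/kg for four days, then 100 mg/kg one day before inoculation. Infected ip with 0.5 mL MRSA at 10^9 CFU/mL, 10 per group. About 1 h later dosed iv at 2, 3, 4.46, 6.64 and 10 mg/kg in 0.5 mL soybean lecithin:sterile water (1:30). Endpoint was survival at day 4. ED50 calculated by Reed–Muench using the Hill equation.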

Values after ≈ are worked out from the molar mass of the structure shown.

By MIC is commonly meant the lowest concentration found to suppress growth. Low readings indicate greater potency, high ones weaker potency. With `C=C[C@]1(C)C[C@@H](OC(=O)CSc2nc(O)cc(NC(=O)[C@@H](N)C(C)C)n2)[C@]2(C)[C@H](C)CC[C@]3(CCC(=O)[C@H]32)[C@@H](C)[C@@H]1O`, the MIC against Escherichia coli came to 32 µg/mL (≈ 53.1 µM); with Bacillus subtilis, 16 µg/mL (≈ 26.5 µM); in test [1], 0.5 µg/mL (≈ 0.829 µM); in the test with Staphylococcus aureus [2] it was 2 µg/mL (≈ 3.32 µM).
The like results for `C=C[C@]1(C)C[C@@H](OC(=O)CSc2nc(O)cc(NC(=O)[C@H](N)C(C)C)n2)[C@]2(C)[C@H](C)CC[C@]3(CCC(=O)[C@H]32)[C@@H](C)[C@@H]1O` were, in that order, 64 µg/mL (≈ 106 µM), 8 µg/mL (≈ 13.3 µM), 0.125 µg/mL (≈ 0.207 µM) and 1 µg/mL (≈ 1.66 µM).
In the case of `C=C[C@]1(C)C[C@@H](OC(=O)CSc2nc(O)cc(NC(C)=O)n2)[C@]2(C)[C@H](C)CC[C@]3(CCC(=O)[C@H]32)[C@@H](C)[C@@H]1O`, the figures for the MIC with Escherichia coli and with Bacillus subtilis were 8 µg/mL (≈ 14.7 µM) and 32 µg/mL (≈ 58.6 µM), respectively.
As to `C=C[C@]1(C)C[C@@H](OC(=O)CSc2nc(O)cc(NC(=O)[C@H]3CCCCN3)n2)[C@]2(C)[C@H](C)CC[C@]3(CCC(=O)[C@H]32)[C@@H](C)[C@@H]1O`, the MIC against Escherichia coli was 32 µg/mL (≈ 52 µM); with Bacillus subtilis it was 16 µg/mL (≈ 26 µM); in test [1], 2 µg/mL (≈ 3.25 µM); against Staphylococcus aureus [2], 8 µg/mL (≈ 13 µM).
As usually defined, the ED50 is the dose that gives a 50% effect, or the effect in half of the subjects. For `C=C[C@]1(C)C[C@@H](OC(=O)CSCCN(CC)CC)[C@]2(C)[C@H](C)CC[C@]3(CCC(=O)[C@H]32)[C@@H](C)[C@@H]1O.O=C(O)/C=C/C(=O)O` [TIAMULIN FUMARATE], the Activity result in the test with Staphylococcus aureus [3] was “Dose-dependent effect”. Further, the ED50 in the test with Staphylococcus aureus [3] (96 h) came out at 5.95 mg/kg. The MIC came out at 8 µg/mL with Escherichia coli, 32 µg/mL in the test with Bacillus subtilis, 0.25 µg/mL in test [1] and 0.5 µg/mL in the test on Staphylococcus aureus [2].
Turning to `C=C[C@]1(C)C[C@@H](OC(=O)CSc2nc(N)cc(O)n2)[C@]2(C)[C@H](C)CC[C@]3(CCC(=O)[C@H]32)[C@@H](C)[C@@H]1O`, the MIC in the test with Escherichia coli worked out at 16 µg/mL (≈ 31.8 µM); in the test with Bacillus subtilis, 32 µg/mL (≈ 63.5 µM); in test [1], 0.125 µg/mL (≈ 0.248 µM); in the test with Staphylococcus aureus [2], 0.25 µg/mL (≈ 0.496 µM).
In the same order, the values of `C=C[C@]1(C)C[C@@H](OC(=O)CSc2nc(N)cc(OC)n2)[C@]2(C)[C@H](C)CC[C@]3(CCC(=O)[C@H]32)[C@@H](C)[C@@H]1O` are 32 µg/mL (≈ 61.8 µM), 16 µg/mL (≈ 30.9 µM), 0.5 µg/mL (≈ 0.966 µM) and 1 µg/mL (≈ 1.93 µM).
The like results for `C=C[C@]1(C)C[C@@H](OC(=O)CSc2nc(N)cc(=O)n2C)[C@]2(C)[C@H](C)CC[C@]3(CCC(=O)[C@H]32)[C@@H](C)[C@@H]1O` were, in that order, 32 µg/mL (≈ 61.8 µM), 16 µg/mL (≈ 30.9 µM), 1 µg/mL (≈ 1.93 µM) and 2 µg/mL (≈ 3.86 µM).
The like results for `C=C[C@]1(C)C[C@@H](OC(=O)CSc2nc(O)cc(NC(=O)[C@@H]3CCCCN3)n2)[C@]2(C)[C@H](C)CC[C@]3(CCC(=O)[C@H]32)[C@@H](C)[C@@H]1O` were, in that order, 16 µg/mL (≈ 26 µM), 16 µg/mL (≈ 26 µM), 1 µg/mL (≈ 1.63 µM) and 4 µg/mL (≈ 6.51 µM).
